For data set [1], the system named is Mus musculus. The experiment in a line: Effect of compound on total white blood cell count in BDG1 male mice, after intraperitoneal administration at a dose of 12.8 mg/kg on day 5 (highest dose was twice the optimal dose). The class given is functional. Put shortly: (§1)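 BDG₁ male mice received a single ip dose on day 0. The dose series topped out at the LD₅₀ level, or at twice the optimal dose for some agents. Total white blood cell count was taken on days 3, 5 and 7 and expressed as % change from untreated controls. Significance was set at p ≤ 0.05 or p ≤ 0.01.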

Data set [2] concerns Mus musculus. The experiment in a line: Antitumor activity against P-388 murine leukemia cells in CDF1 female mice after intraperitoneal administration at the specified optimal dose of 6.4 mg/kg. The class given is functional.
In data set [3] the test system is Mus musculus. The experiment in a line: Effect of compound on total white blood cell count in BDG1 male mice, after intraperitoneal administration at a dose of 6.4 mg/kg on day 5. The class given is functional. Put shortly: (§2)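 Single ip dose given on day 0 to BDG₁ male mice. Total white blood cell count measured on days 3, 5 and 7, expressed as % change from control. Highest dose was at the LD₅₀, or at twice the optimal dose where so footnoted. Significance reported at p ≤ 0.05 and p ≤ 0.01. D marks death of one or more mice.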

Data set [4] relates to Mus musculus. The experiment in a line: Effect of compound on total white blood cell count in BDG1 male mice, after intraperitoneal administration at a dose of 12.8 mg/kg on day 7 (highest dose was twice the optimal dose). The class given is functional.
The subject of data set [5] is Mus musculus. The experiment in a line: Effect of compound on total white blood cell count in BDG1 male mice, after intraperitoneal administration at a dose of 6.4 mg/kg on day 3. Format: functional. Put shortly: as §2
Data set [6] deals with Mus musculus. The experiment in a line: Minimum effective dose that show activity against P-388 murine leukemia cells in CDF1 female mice, after intraperitoneal administration (optimal dose is 6.4 mg/kg). As to conditions: P388, ip, read-out: MED. The class given is functional. The procedure, abridged: (§3)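 10⁶ P-388 ascites cells implanted ip in CDF₁ female mice. Six mice per dose, 10 saline-injected controls, and a concurrent mitomycin C reference group. %T/C = median survival time of treated/control × 100. MED is the lowest dose giving %T/C > 125. Therapeutic ratio = optimal dose/MED.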

Data set [7] deals with Mus musculus. The experiment in a line: Effect of compound on total white blood cell count in BDG1 male mice, after intraperitoneal administration at a dose of 6.4 mg/kg on day 7. The class given is functional. The procedure, abridged:
as §2

The subject of data set [8] is Mus musculus. The experiment in a line: Effect of compound on total white blood cell count in BDG1 male mice, after intraperitoneal administration at a dose of 12.8 mg/kg on day 3 (highest dose was twice the optimal dose). The class given is functional. The procedure, abridged: as §1
Data set [9] is described as follows: Therapeutic ratio is expressed as ratio of optimal dose and minimum effective dose. The class given is ADME. The settings on record: mouse; read-out: TR. The procedure, abridged:
as §3

Data set [10] has as its system Mus musculus. The experiment in a line: Effect of compound on total white blood cell count in BDG1 male mice, after intraperitoneal administration at a dose of 1.69 mg/kg on day 7. The class given is functional. Put shortly:
as §1

The species named for data set [11] is Mus musculus. The experiment in a line: Degree of leukopenia produced by compound is assessed form Percent change in white cells on day 7. The class given is functional. Put shortly: as §1
Data set [12] has as its system Mus musculus. The experiment in a line: Effect of compound on total white blood cell count in BDG1 male mice, after intraperitoneal administration at a dose of 1.27 mg/kg on day 3. Format: functional. Put shortly: as §1
Data set [13] deals with Mus musculus. The experiment in a line: Antitumor activity against P-388 murine leukemia cells in CDF1 female mice after intraperitoneal administration at the specified optimal dose of 1.6 mg/kg. Format: functional.
In data set [14] the test system is Mus musculus. The experiment in a line: Effect of compound on total white blood cell count in BDG1 male mice, after intraperitoneal administration at a dose of 2.55 mg/kg on day 3. Format: functional. Put shortly:
(§4)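 Single ip dose given on day 0 to BDG1 male mice over a descending dose series. Total white blood cell count is expressed as % change from untreated control on days 3, 5 and 7. Significance is flagged at p ≤ 0.05 and p ≤ 0.01.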

The test system of data set [15] is Mus musculus. The experiment in a line: Effect of compound on total white blood cell count in BDG1 male mice, after intraperitoneal administration at a dose of 3 mg/kg on day 3. Format: functional. Put shortly:
as §4

The test system of data set [16] is Mus musculus. The experiment in a line: Effect of compound on total white blood cell count in BDG1 male mice, after intraperitoneal administration at a dose of 3 mg/kg on day 7. The class given is functional. The procedure, abridged: as §4
Data set [17] has as its system Mus musculus. The experiment in a line: Effect of compound on total white blood cell count in BDG1 male mice, after intraperitoneal administration at a dose of 3 mg/kg on day 5. The class given is functional. The procedure, abridged: as §4
The subject of data set [18] is Mus musculus. The experiment in a line: Effect of compound on total white blood cell count in BDG1 male mice, after intraperitoneal administration at a dose of 1.27 mg/kg on day 7. The class given is functional. Put shortly:
as §1

Data set [19] deals with Mus musculus. The experiment in a line: Effect of compound on total white blood cell count in BDG1 male mice, after intraperitoneal administration at a dose of 2.55 mg/kg on day 7. Format: functional. The procedure, abridged: as §4
For data set [20], the system named is Mus musculus. The experiment in a line: Effect of compound on total white blood cell count in BDG1 male mice, after intraperitoneal administration at a dose of 1.69 mg/kg on day 5. The class given is functional. Put shortly: as §1
Data set [21] is filed under the species Mus musculus. The experiment in a line: Half-wave potential produced by the compound at their optimal dose. The class given is functional. Set-up: unit not given here.
Data set [22] has as its system Mus musculus. The experiment in a line: Effect of compound on total white blood cell count in BDG1 male mice, after intraperitoneal administration at a dose of 2.55 mg/kg on day 5. Format: functional. The procedure, abridged:
as §4

Data set [23] has as its system Mus musculus. The experiment in a line: Effect of compound on total white blood cell count in BDG1 male mice, after intraperitoneal administration at a dose of 1.69 mg/kg on day 3. Format: functional. Put shortly:
as §1

The subject of data set [24] is Mus musculus. The experiment in a line: Minimum effective dose that show activity against P-388 murine leukemia cells in CDF1 female mice, after intraperitoneal administration (optimal dose is 1.6 mg/kg). Format: functional. As to conditions: P388, ip, read-out: MED.
Data set [25] deals with Mus musculus. The experiment in a line: Effect of compound on total white blood cell count in BDG1 male mice, after intraperitoneal administration at a dose of 1.27 mg/kg on day 5. The class given is functional. The procedure, abridged: as §1
Data set [26] deals with Mus musculus. The experiment in a line: Antitumor activity against P-388 murine leukemia cells in CDF1 female mice after intraperitoneal administration at the specified optimal dose of 51.2 mg/kg. The class given is functional.

As a reminder, the T/C is the ratio of treated to control.

As for `C=CCNC1=C(C)C(=O)C2=C(C1=O)[C@H](COC(N)=O)C1(OC)[C@@H]3N[C@@H]3CN21` (stereo partly drawn), the Change in data set [1] was -42%; in data set [3], -37%; in data set [4], 6%; in [5] it was -35%; in data set [7], -0.6%; in data set [8] it was -33%. This molecule also came in with a T/C in data set [2] of 150%. Also, the minimal effective dose in [6] is 3.2 mg/kg. Besides, the selectivity ratio in data set [9] stood at 2.
Turning to `COC12[C@@H]3N[C@@H]3CN1C1=C(C(=O)C(N3CC3)=C(C)C1=O)[C@@H]2COC(N)=O` (stereo partly drawn), the Change is -11% in data set [10]; -11% in data set [11]; -16% in [12]; 15% in data set [14]; -12% in data set [15]; 13% in [16]. Further, the Change came to 3% in data set [17]; 3% in data set [18]; 18% in data set [19]; 9% in [20]; 34% in data set [22]; 16% in data set [23]. Also, in data set [25], the Change is given as 27%. In addition, in data set [13], the T/C worked out at 266%. For the same molecule, the selectivity ratio in data set [9] was found to be 64. In data set [21], the E1/2 is given as -0.31. The minimal effective dose in [24] came out at 0.025 mg/kg.
`COC12[C@@H](COC(N)=O)C3=C(C(=O)C(C)=C(NCCCl)C3=O)N1C[C@@H]1[C@H]2N1C` (stereo partly drawn) had a T/C in data set [26] of 205%. The selectivity ratio in data set [9] was determined as 8.
